Reference: the EternaBench riboswitch data

Tested on: MS2 coat protein
Assay: apparent Kd, MS2 coat protein; higher = weaker binding; RNA-MaP array; FMN 200 µM where present
In short: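 Stalled E. coli RNA polymerase transcribed each design on Illumina sequencing-chip clusters. The clusters were titrated with SNAP-549-labelled MS2 coat protein, starting at 0.7 or 1.5 nM and doubling up to 3 µM, first without ligand and then with constant ligand, in 100 mM Tris-HCl pH 7.5, 80 mM KCl, 4 mM MgCl2, BSA, DTT, yeast tRNA and Tween-20. Green signal was normalised to red-channel RNA signal and to the control-cluster median Fmax. The apparent Kd is the median of filtered binding-curve fits made for each cluster.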

[1] = designed as: ON switch for flavin mononucleotide, no ligand
[2] = ligand present: flavin mononucleotide, designed as: ON switch for flavin mononucleotide
[3] = designed as: OFF switch for flavin mononucleotide, no ligand
[4] = ligand present: flavin mononucleotide, designed as: OFF switch for flavin mononucleotide

| Sequence | apparent Kd [1] [nM] | apparent Kd [2] [nM] | apparent Kd [3] [nM] | apparent Kd [4] [nM] |
| --- | --- | --- | --- | --- |
| GAUUGACGACAAUUACAUGAGGAUCACCCAUGUUGUAGGAUGCAGGAUAUGUGGUAUAUUAUUUAACAGAAGGGCAAUAAUUUU | 25.8 | 29.3 | – | – |
| UAUCUGUGAGGAUAUCCGGGCCCGGGCGAAAGCCCGGGCCCGGAGAAGGCACAUGAGGAUCACCCAUGUGACCU | – | – | 14.8 | 19.1 |
| GAGCGGGAAACAUGAGGAUCACCCAUGUAAUAAGUCCUCAAGUAGGAUAUGCACACGAGAAGUGUGCAGAAGGGCUACCCGGUC | – | – | 20.9 | 28.8 |
| UAGAAUCGAGGAUAUACAUGAGGAUCACCCAUGUGUUGCCGCGUGAUGUGUUUGUCAGGUAGAAGGCGAUUAUA | – | – | 64.4 | 266 |
| AGCUACGUUUCGUAGCAGUGUCAUCGAGAAGGCCUCAUUACAUGAGGAUCACCCAUGUGAGCAUGGGAGGAUAUCGAUGAUACA | 406 | 129 | – | – |
| ACGUAACGGUGCGCGAGUGGACGGAGAAGGCAGACAUGAGGAUCACCCAUGUGAGCCUGCUAUUCUGAGGAUAUCCGUCCGCAC | – | – | 38.9 | 254 |
| AAAGCUGAAGGAUAUACUUGGAAAAAAAAAAAAAAAAAAAAACAUGAGGAUCACCCAUGUAGAAGGUCAGAUAA | – | – | 48.2 | 39.8 |
| AUUAUAAAGGUAGGAUAUAGUAUUAUAAUUAAAUUAGAAGGAUCUCACAUGAGGAUCACCCAUGUAAGAGGAUCACCCAUGUAU | – | – | 9.64 | 9.62 |
| UCGGCCGCCGUGAGGAUAUGCCCGCGCGCCCGCGGGCAGAAGGCACAUGAGGAUCACCCAUGUCCCGCGGCACU | – | – | 15.4 | 27.4 |
| UGUGUGUGGGCAGGAUAUGCAUGAAUAUAUAUGAUGUAGUGUGAUGUAACAUGAGGAUCACCCAUGUAGAAGGGCCGGUGUAUG | – | – | 145 | 234 |
| GGAUCGAAUGUGAGGAUAUGCUGGUCCUUGGAUCAGCAGAAGGCACAUGAGGAUCACCCAUGUGACCUAGAUCC | – | – | 32.7 | 430 |
| AAAGACAGACAUGAGGAUCACCCAUGUUAUGAAGAUACUGGGAGAAGGGCGAUUGCAAAGCAAUCGCAGGAUAUUCGUAUUGUC | 92.2 | 15.6 | – | – |
| UUGGGACUAUCAGGAUAUGGUGUAGCCCAGUAAAGGACAUGAGGAUCACCCAUGUACCAUUGGUACCAGAAGGGAUGAUCCUAC | 18.4 | 14.8 | – | – |
| AGAUCUACAGGAUAUACAUGAAAGAUCAUCAUGACCCUUCAACAUGAGGAUCACCCAUGUAGAAGGGUAGAUCA | – | – | 27.7 | 13.5 |
| UAAAUUUUAUGAUAUUAUGACAUUAGAAGGCUGUACAUGUUGAUACAUGAGGAUCACCCAUGUAUAGAGGAUAUAGACAAUUAU | – | – | 40.5 | 92.6 |
| AAAACGUGAGGAUAUCCAAUAUAUGACAUGAGGAUCACCCAUGUUUCCACUCGUACCUCCGGAGAAGGCACAAUUU | – | – | 51.2 | 41.7 |
| UAUAGACAUGAGGAUCACCCAUGUAAGGAUAUCGGUACUAAUGGUAUAAUCUACUUAGCGAGAAGGUACAAUGU | – | – | 31 | 30.6 |
| UAAAAGCGAGGAUAUACAUGAGGAUCACCCAUGUGAAAGAAAAAUAAAAAAAAAAAAAGUAGAAGGCGCUAAAA | – | – | 62.1 | 58.4 |
| GCUAUCGGGUGAGGAUAUAUGAUUGUGAUUAAAAUAGAAGGCAUCUCAGAAGACAUGAGGAUCACCCAUGUAGUUAAGAUGGCC | 14.6 | 11.4 | – | – |

| Sequence | apparent Kd [1] [nM] | apparent Kd [2] [nM] | apparent Kd [3] [nM] | apparent Kd [4] [nM] |
| --- | --- | --- | --- | --- |
| UUACUUGUGCAGAAGGGCAUUGAUUUAGGUUUUUAGGUUGAUCAGAUAUGCAGGAUAUGCUAUACAUGAGGAUCACCCAUGUUC | 112 | 8.99 | – | – |
| GCCCGGGCAGGAUAUGCCCGGGCGCACAUGAGGAUCACCCAUGUGGCCCUGUGCCGUCCGGCAGAAGGGCCCGGGC | – | – | 90.1 | 87.4 |
| AGAGGACAUGAGGAUCACCCAUGUAAGGAUAUGCGGAGAGUUUGGAGAGGUCGGGUAGGCAGAAGGUACAGGAG | – | – | 65.1 | 91.7 |
| AACAGUAGAGGAUAUACAUGAGGAUCACCCAUGUGAUAAUUACGUGGCGUACCACGAUGUAGAAGGCUACUGGA | – | – | 144 | 36.2 |
| CGACAGUCAGGAUAUGCAAAAAAAAAAAAAAAAAAAAAAAAGCAGAAGGGACAUGAGGAUCACCCAUGUCGUCG | – | – | 59.5 | 45.2 |
| CCAGUGUAAGGAUAUGACAAUGGUAUCUUCGGAUACCAUUGUCAGAAGGUACAUGAGGAUCACCCAUGUAACAC | – | – | 16.6 | 26.5 |
| GGAUAAUUGAUCCUUUUUUAUUACAUGAGGAUCACCCAUGUGCAGGAUAUCGAUUAUUAUAGUUUCGAGAAGGGCAAGAAUUGU | – | – | 73.4 | 276 |
| CGUACGUCAGGAUAUCUGAUGUCUAACUUCGGUUAGACAUCAGAGAAGGGACAUGAGGAUCACCCAUGUACGAG | – | – | 88.3 | 105 |
| AGUUACAUACUCAACAUGAGGAUCACCCAUGUACUCUCUUGUAAGGAUAUACAUUCGUAUUGAAAGUAGAAGGUACUAAUUAUG | 89.1 | 77.3 | – | – |
| AUCUUCGGAGGAUAUUCUCCGUCACACAUGAGGAUCACCCAUGUCAUUCGAAUGGGUUCGGAAGAAGGUCGAAGGU | – | – | 236 | 171 |
| UGUCGGAGCAGAGGAUAUUACAUGAGGAUCACCCAUGUAUGAACCAAUAGCUGGAAACAGCUAUGUAAGAAGGCUGCUCCGACA | – | – | 5.31 | 9.42 |
| GGAUCGAGUGUGAGGAUAUGCUGGUCCUUGGAUCAGCAGAAGGCACAUGAGGAUCACCCAUGUGAAGACGGUCC | – | – | 32.3 | 201 |
| UCCUGGCGAGGAUAUACAAAGAUUUUUUCGUUUUGUUACGAACAUGAGGAUCACCCAUGUAGAAGGUGCUGCUG | – | – | 204 | 193 |
| UCCUUAGCGGUCAGGAUAUACACCCGUUACUCCUUGUAGAAGGGACAUGAGGAUCACCCAUGUACAGUACAUCU | – | – | 22.9 | 21 |
| GCCAUCAUAUGAGGAUAUGACACCGAAACGGUGUCAGAAGGCAUGUCGAUAGACAUGAGGAUCACCCAUGUUUACAUGAUGGCA | 91.5 | 20.7 | – | – |
| AAGGCCUAUUCCAGGACUAUCGUACUAGAAGGGUGACCUGACAUGAGGAUCACCCAUGUACGGGCACAGGAUAUAGAUGAAAGG | 50.1 | 11.3 | – | – |
| AAGAGGUGAGGAUAUCGAAGAAGAAGAAGAAGAAGAAGAAACGAGAAGGCACAUGAGGAUCACCCAUGUAAGAA | – | – | 22.5 | 19.9 |
| CAGGGUCGUAUUCAGCCCGUCCACAUGAGGAUCACCCAUGUCAAGGAUAUAGCUUAAAAUACAAACUAGAAGGUGACGCUGGGU | – | – | 21.7 | 83.8 |
| AGGAUACACCAGAAGGACAUGAGGAUCACCCAUGUAGGAUAUGGGUACGCCGACAUUAGUCUGCUCUCGGUAGACUUUCCUGAU | 75.1 | 10.4 | – | – |

| Sequence | apparent Kd [1] [nM] | apparent Kd [2] [nM] | apparent Kd [3] [nM] | apparent Kd [4] [nM] |
| --- | --- | --- | --- | --- |
| AUAUCUCUAUUAGUUCCAAUACGAACAUGAGGAUCACCCAUGUAGGAUAUGCUAGAAGUUGUGUUGCAGAAGGACAAGUACCUU | – | – | 11.8 | 11.1 |
| AAAAAACAUGAGGAUCACCCAUGUAAAAAAAUCACAGGAUAUAAGGUCGCGAAAGCGACCUUAGAAGGGUGAUCCU | 20.1 | 20.1 | – | – |
| UGGAAAUGCGAGAAGGACAUGAGGAUCACCCAUGUAGGAUAUCGACCUAGGUGCAGAUCGUUAUAGGAUCUCUUCGCUUGUAGG | 16.5 | 7.08 | – | – |
| CUGGAAUACAGACAUGAGGAUCACCCAUGUUUAAGGGAGGCACAGGAUAUGUCGACGCACCAUAGACAGAAGGGUGACUUGCUU | 47.8 | 20.3 | – | – |
| AAUAUACAUGAGGAUCACCCAUGUUUUGGUGCAUGAGGAUAUAAAAACAAUUACAUAAAGUUAGAAGGCAUGAAUA | 54.9 | 47.9 | – | – |
| CAGCGAAAGCUGAAUCUGUAGAGAGAGGAUAUACGUCAUAAGGUGCAUACAUGAGGAUCACCCAUGUAGAAGGCUCUCUACAGU | – | – | 25.3 | 603 |
| UAUAGUGGCGUAGGAUAUCUGCGUACAUGAGGAUCACCCAUGUCUCCCAGCAGCUGAUCUGGGACAGAGAAGGGCGACCGCAUA | 157 | 63.6 | – | – |
| UGGAUGUAGGAGAAGGAGGACUUCAUGAGGAUCACCCAUGUGUUAGUACUUAGGAUAUUUGACAACAUGAGGAUCACCCAUGUG | 105 | 96.4 | – | – |
| UUUUGAUGAGGAUAUCGAGGUUAGUACAUGAGGAUCACCCAUGUUAUCCAGGUGUCGGUUCGAGAAGGUAUUGGAC | – | – | 18.5 | 22.9 |
| GCGUUGAACGAGAAGGCCAAUACAUGAGGAUCACCCAUGUUAAGUUGUUUUGGAGGAUAUCGAACACAUUCAAUAUUGCAACGC | – | – | 6.06 | 5.65 |
| CCUUAACAUGAGGAUCACCCAUGUGAGGAUAUGAUGCAGCAGUGGUCUACGCUGUGCAUCAGAAGGUACAUGGU | – | – | 35.9 | 145 |
| CGUUUUUAUGUAGGAUAUGCUUGUGGUAAGAUAGCAGAAGGACAUGAGGAUCACCCAUGUUAAUGAUAGAGAUUUUAUGUUGCG | – | – | 37.9 | 50.2 |
| GAUAUAGAGCAGGAUAUCUUAGAUAUGUAAUAAAGAGAAGGGCUCACAUGAGGAUCACCCAUGUGGUCCUAGAU | – | – | 18.5 | 113 |
| UCCACUGCUGAGAAGGGAUCCGUGUGGUUCGAAUCAGGAUAUCGAUACAGUGCAGCAUGAGGACAUGAGGAUCACCCAUGUAUU | 16 | 13 | – | – |
| AGAUGGUGAUGUUAUCUUCGUCGGACAUGAGGAUCACCCAUGUAGGAUAUGCUACUAAAAUAGUAGCAGAAGGACAUGUAUCUU | – | – | 104 | 1030 |
| GCUAUCGGGUGAGGAUAUAUGAUUGUGAUUAAAAUAGAAGGCAUCUCAGAAGACAUGAGGAUCACCCAUGUAGUUAAGAUGGCU | 15.3 | 12.8 | – | – |
| AAAUUGGUAGAGGAUAUCGGAUAGGAUUUAUUGCGAGAAGGCUGCACAUGAGGAUCACCCAUGUUCUGUUGGGA | – | – | 201 | 280 |
| GACUUGUUAGGAUAUCUUACAUUUGCAUCAUAGUAACCUUUGGAGAAGGGACAUGAGGAUCACCCAUGUUUGGA | – | – | 40.1 | 36.6 |
